High-throughput results (PubChem BioAssay)
Runt-SMMHC FRET: inhibitors of RUNX1 Runt–CBFb-SMMHC binding, primary screen, biochemical, FRET, Cerulean-Runt, Venus-CBFb-SMMHC, uHTS | hit rate 0.74% among 220,000 | AID 1434, 2008 | inhibition, % at 20 µM | Cerulean-Runt/Venus-CBFb-SMMHC FRET ratio 530/480, 1 h;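 active = mean inhibition across duplicate retests at 20 µM reaching about 50%, limit read from the data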;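 note: inhibitors lower the FRET ratio by blocking Runt binding to CBFb-SMMHC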
Runt-CBFb FRET: inhibitors of RUNX1 Runt–CBFb binding, primary screen, biochemical, FRET, Cerulean-Runt, Venus-CBFb, uHTS; Runt-related transcription factor 1 (Homo sapiens) + Core-binding factor subunit beta …; Cerulean-Runt/Venus-CBFb FRET ratio 530/480, 1 h; inhibition, % at 20 µM; hit rate 0.46% among 220,000; AID 1496, 2009;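 active = inhibition over about 50% at 20 µM in the single-dose screen, limit read from the data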
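Assay system: Cerulean-Runt domain / Medium: Tris 50 mM pH 7.5, KCl, K2SO4, 0.01% BSA / Timing: protein complex preformed 1 h, compound exposure 1 h, room temperature, dark / Measured by: FRET, excitation 422 nm, emission at 530 and 480 nm / Evaluation: loss of energy transfer signal / Control set: 5 µM unlabeled CBFb as full-inhibition high control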
RanGTP-Imp inh: inhibitors of RanGTP-importin-beta interaction, primary screen, biochemical, FRET, CFP-Ran, YFP-importin-beta, homogeneous | inhibition, % (test concentration not listed) | cell-free CFP-Ran/YFP-importin-beta FRET ratio | hit rate 1.1% among 300,000 | Ran GTPase (GTP-bound) - importin-beta complex;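 active = more than half of the replicate wells show a fall in the fluorescence ratio signal beyond about 16%, limit read from the data, passing the limit was not always enough; inconclusive = exactly half of the replicate wells pass the set limit; inactive = fewer than half of replicates pass the limit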
TbHK1 inh: Trypanosoma brucei hexokinase 1 inhibitors, primary screen, biochemical, G6PDH-coupled NADH absorbance, MLSCN library. hexokinase 1 [Trypanosoma brucei]. recombinant TbHK1, G6PDH-coupled NADH A340. inhibition, % at 10 µM. hit rate 0.11% among 220,000;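 active = inhibition of 50% or more in the single-dose primary screen; inactive = inhibition below 50%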
Hck-Nef inh: inhibitors of Nef-activated human Hck kinase, primary screen, biochemical, Z-Lyte FRET, 384-well, Hck-YEEI; AID 463187, 2010; inhibition, % at 20 µM; Recombinant Hck-YEEI plus Nef, Z-Lyte FRET kinase assay; hit rate 0.68% among 220,000;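 active = Hck-Nef kinase inhibition above about 50%, limit read from the data; inactive = inhibition below that limit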
Target sequence (P08631 whole entry, looked up): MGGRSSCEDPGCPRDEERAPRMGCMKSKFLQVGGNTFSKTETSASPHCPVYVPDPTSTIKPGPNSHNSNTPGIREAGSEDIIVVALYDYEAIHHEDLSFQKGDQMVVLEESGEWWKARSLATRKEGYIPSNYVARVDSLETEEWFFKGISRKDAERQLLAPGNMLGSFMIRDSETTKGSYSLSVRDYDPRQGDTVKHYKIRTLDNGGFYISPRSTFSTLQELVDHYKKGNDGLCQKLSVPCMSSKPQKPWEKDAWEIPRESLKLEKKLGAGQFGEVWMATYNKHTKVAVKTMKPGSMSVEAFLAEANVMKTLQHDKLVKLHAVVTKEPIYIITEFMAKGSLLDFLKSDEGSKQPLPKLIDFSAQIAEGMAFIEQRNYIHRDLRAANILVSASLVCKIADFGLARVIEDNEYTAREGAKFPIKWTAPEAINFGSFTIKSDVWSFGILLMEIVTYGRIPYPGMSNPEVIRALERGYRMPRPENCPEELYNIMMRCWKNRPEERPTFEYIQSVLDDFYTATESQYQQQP
Hck Nef conf: retest of Hck:Nef kinase inhibitor hits, confirmation, biochemical, Z-Lyte FRET, 384-well, p-Tyr peptide counterscreen; shares compounds with Hck-Nef inh; hit rate 28% among 1,300; Recombinant Hck-YEEI:Nef, Z-Lyte FRET kinase assay; AID 463188, 2010; calls only at 10 µM;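 active = average inhibition of at least 50%, with Z-scores no higher than 3 in both the phospho-tyrosine peptide and fluorescence counterscreens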
Numbers stand for hits; - = inactive; ? = inconclusive; . = not tested or not shown; + = active, no number. This is a sample that favours compounds with a hit; in the whole collection about 1.9% have one here.

SMILES	Runt-SMMHC FRET	Runt-CBFb FRET	RanGTP-Imp inh	TbHK1 inh	Hck-Nef inh	Hck Nef conf
COc1cc2oc(-c3ccc(O)cc3)cc(=O)c2c(O)c1OC	-	-	?	-	89	+
Cc1nc2ccccc2c2oc(C(=O)N3CCN(c4ccc([N+](=O)[O-])cc4)CC3)cc12	.	.	-	.	.	.
O=C(Nc1cccc(Oc2ccc(C(=O)O)c(C(=O)O)c2)c1)c1ccc(-c2ccccc2)cc1	-	-	-	-	66	-
COc1ccc(-c2nnc(SCC(=O)Nc3sc4c(c3C#N)CCCC4)n2-c2ccccc2)cc1	-	-	-	-	96	+
CCOC(=O)c1ccc2ncc(C(=O)OCC)c(Nc3ccc(N4CCOCC4)cc3)c2c1	-	-	-	-	73	+
Cn1c(=O)[nH]c(=O)c2c1nc(N/N=C/C(Br)=C/c1ccccc1)n2CCO	-	-	?	-	60	+
COc1ccc(C2C3=C(CC(C)(C)CC3=O)N(C)C3=C2C(=O)CC(C)(C)C3)cc1	86	-	137	-	51	-
COc1ccccc1N(C)S(=O)(=O)c1ccc(Cl)c(C(=O)Nc2cccc(C)n2)c1	.	.	-	.	.	.
COc1cc(/C=N/N2CCN(C3c4ccccc4-c4ccccc43)CC2)cc(OC)c1OC	-	-	-	-	-	.
COc1c(O)cc2oc(-c3ccc(O)cc3)cc(=O)c2c1O	-	-	-	-	91	+
CC(Nc1ccccc1N1CCCCC1)C(=O)N1CCc2ccccc21 (centres undefined)	-	-	-	-	-	.
CC(C)n1cnc2c(Nc3ccc(C(=O)O)cc3)nc(Cl)nc21	-	-	-	-	53	-
COc1ccc(N=CC=C2OC(C)(C)C(C)(C)O2)cc1OC	-	-	14.7	-	-	.
Cc1nc(CN2CCCCC2)cc(=O)[nH]1	-	-	-	-	-	.
Nc1nonc1C(=O)N/N=C/c1ccc(-c2ccc(Cl)c(C(=O)O)c2)o1	-	-	-	-	-	.
Cc1ccc(O)c(-c2cc(-c3ccccc3C)[nH]n2)c1	-	-	-	-	52	+
COc1ccc(Nc2n[nH]c(N)c2C(N)=O)cc1	-	-	-	-	65	-
O=C(O)c1cccc(N2C(=O)/C(=C/c3ccc(SCc4ccc(Cl)cc4)o3)SC2=S)c1	-	-	.	-	82	+
COc1ccc(CCn2c(=N)c(S(=O)(=O)c3ccc(C)cc3)cc3c(=O)n4ccccc4nc32)cc1	.	.	-	.	.	.
CC1CC(OC(=O)CN2CCCCC2)CC(C)(C)C1 (centres undefined)	-	-	?	-	-	.
Cc1ccc(-c2cc(C(F)F)n3ncc(C(=O)NCc4ccco4)c3n2)cc1	-	-	.	-	58	-
Cc1cc(OCCCCOc2ccc(S(N)(=O)=O)c(C)c2)ccc1S(N)(=O)=O	.	.	-	.	.	.
CCN1C(=O)/C(=C2/Sc3ccccc3N2CC)S/C1=N\c1ncn[nH]1	.	.	-	-	53	.
Cc1cccc(Cc2nnc(CCC(=O)N(C)Cc3ccncc3C)o2)c1	-	-	?	-	84	-
COc1cccc2c(=O)cn[nH]c12	-	-	-	-	-	.
SMILES	Runt-SMMHC FRET	Runt-CBFb FRET	RanGTP-Imp inh	TbHK1 inh	Hck-Nef inh	Hck Nef conf
CC(C)n1cnc2c(Nc3cccc(Cl)c3)nc(NCCCO)nc21	-	-	-	-	96	+
Cc1nc2cc(N3CCCCC3)c(NC(=O)c3ccncc3)cc2c(=O)n1Cc1ccc(Cl)cc1	-	-	-	-	67	-
Cc1ccc(NC(=O)COC(=O)/C=C/c2ccc(Br)o2)cc1S(=O)(=O)N(C)C	-	-	-	-	53	-
CC(C)OC(=O)c1c2nc3ccccc3nc2n2c1[nH]c(=O)c1ccccc12	62.0	-	-	-	-	.
COc1ccc(NC(=O)c2cc3c(=O)n(C)c4ccccc4c3n2C)cc1Cl	-	-	-	-	61	-
COc1ccc(/C=N/NC(=O)CCN2CCN(c3ccccc3)CC2)c(OC)c1OC	-	-	-	-	-	.
O=C(NCc1ccon1)C1CCC(=O)N(CCc2cccc(F)c2)C1 (centres undefined)	.	.	-	.	.	.
O=C(Cc1csc(N2CCOCC2)n1)N/N=C/c1ccc(O)c(O)c1O	-	-	-	-	66	-
CSCCC(NS(=O)(=O)c1ccccc1F)C(=O)NCCCn1nc(C)cc1C (centres undefined)	.	.	-	.	.	.
O=C(Nc1ccc(-n2nncc2-c2ccco2)cc1)c1cc2ccccc2oc1=O	-	-	-	-	51	+
COc1ccc(NC(=O)CN2C(=O)NC(C)(c3ccccc3)C2=O)c(OC)c1 (centres undefined)	.	.	-	.	.	.
CC1CCCCN1CCCNc1ccc(C(CC(N)=O)NC(=O)Cc2ccc(Cl)cc2)cc1[N+](=O)[O-] (centres undefined)	.	.	-	.	.	.
Cc1cc(-c2csc(NC(=O)c3cc4ccccc4o3)n2)c(C)n1C	-	-	-	-	59	-
Cc1cccc2cc3c(nc12)-c1ccccc1C3=O	.	.	-	.	.	.
CS(=O)(=O)N1CCCC(C(=O)Nc2ccccc2)C1 (centres undefined)	.	.	-	.	.	.
COc1ccc(-c2cc(C(=O)NCc3ccco3)c3ccccc3n2)cc1OC	.	.	-	.	.	.
N#Cc1cccc(C(=O)OCC(=O)c2ccc3c(c2)NC(=O)CO3)c1	.	.	-	.	.	.
CCc1cc(=O)n2c([nH]c3ccccc32)c1C#N	-	-	-	-	-	.
COc1ccc(NC(=O)Nc2ccc3c(c2)OCO3)c(C)c1	.	.	-	.	.	.
C=CCn1c(NS(=O)(=O)c2ccccc2)c(S(=O)(=O)c2ccc(C)cc2)c2nc3ccccc3nc21	-	-	76	-	83	-
Fc1cccc(-n2c(-c3cccs3)nc3nc4ccccc4nc32)c1	-	-	-	-	59	-
CCCn1ncc(CN2CCC(n3nccc3NC(=O)CCc3ccccc3)CC2)c1C	.	.	-	.	.	.
O=C1CCC(C(=O)N2CCCCCC2)CN1CCc1ccc(Cl)cc1 (centres undefined)	.	.	-	.	.	.
O=C(Nc1nccs1)c1cccc(N2C(=O)c3cccc4c([N+](=O)[O-])ccc(c34)C2=O)c1	-	-	-	-	52	+
O=C(CCN1CCN(c2ccccc2)CC1)N/N=C/c1ccc(O)c(O)c1O	-	-	-	-	53	-
CC(C)CN(C(=O)CN1CCC(C)CC1)c1c(N)n(CC(C)C)c(=O)[nH]c1=O	-	-	?	-	-	.
